Key:
[1] = system: S.aureus infected skin wound; experiment: In vivo anti-infection study, S.aureus infected full-thickness wound model; set-up: species or system rat; conditions: SD rats, early stages, n = 5
In short: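 Rats bearing S. aureus-infected skin wounds were given PBS (control) or test compound. Wound beds were inspected visually for yellow pus in the early stages. Infection was confirmed by agar plate counts of tissue exudate from wound sites on day 3. Wound healing and wound size were followed over time. Mean ± SD, n = 5.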

S. aureus biofilm = experiment: Activity against mature S. aureus biofilm; assay type: cell-based, Staphylococcus aureus; conditions: treatment for 8 h

Q: How did the “pyogenic infection (yellow pus) on the infected wound bed” value [1] turn out when N3-Arg-Trp-Arg-Trp-Arg-Trp-NH2 [AMP] was run?
A: Its value is “not observed”.

Q: What about the “minimum eradication biofilm concentration” value (S. aureus biofilm) of the same substance?
A: The value was 1,280 μmol L^−1.

Source: PMC10407542 (The Innovation, 2023)
